Reference: ChEMBL document CHEMBL4261629 (Bioorg Med Chem, 2018)
Active and inactive are the calls of the source. The rule behind the calls is not given here.

Key:
[1] = biological target: T1, Protein deacetylase HDAC6 (Homo sapiens, UniProt Q9UBN7); assay: Inhibition of recombinant human HDAC6 using fluorogenic HDAC substrate preincubated for 15 mins followed by substrate addition and measured after 30 mins by fluorescence analysis
T1 sequence (Q9UBN7 whole entry): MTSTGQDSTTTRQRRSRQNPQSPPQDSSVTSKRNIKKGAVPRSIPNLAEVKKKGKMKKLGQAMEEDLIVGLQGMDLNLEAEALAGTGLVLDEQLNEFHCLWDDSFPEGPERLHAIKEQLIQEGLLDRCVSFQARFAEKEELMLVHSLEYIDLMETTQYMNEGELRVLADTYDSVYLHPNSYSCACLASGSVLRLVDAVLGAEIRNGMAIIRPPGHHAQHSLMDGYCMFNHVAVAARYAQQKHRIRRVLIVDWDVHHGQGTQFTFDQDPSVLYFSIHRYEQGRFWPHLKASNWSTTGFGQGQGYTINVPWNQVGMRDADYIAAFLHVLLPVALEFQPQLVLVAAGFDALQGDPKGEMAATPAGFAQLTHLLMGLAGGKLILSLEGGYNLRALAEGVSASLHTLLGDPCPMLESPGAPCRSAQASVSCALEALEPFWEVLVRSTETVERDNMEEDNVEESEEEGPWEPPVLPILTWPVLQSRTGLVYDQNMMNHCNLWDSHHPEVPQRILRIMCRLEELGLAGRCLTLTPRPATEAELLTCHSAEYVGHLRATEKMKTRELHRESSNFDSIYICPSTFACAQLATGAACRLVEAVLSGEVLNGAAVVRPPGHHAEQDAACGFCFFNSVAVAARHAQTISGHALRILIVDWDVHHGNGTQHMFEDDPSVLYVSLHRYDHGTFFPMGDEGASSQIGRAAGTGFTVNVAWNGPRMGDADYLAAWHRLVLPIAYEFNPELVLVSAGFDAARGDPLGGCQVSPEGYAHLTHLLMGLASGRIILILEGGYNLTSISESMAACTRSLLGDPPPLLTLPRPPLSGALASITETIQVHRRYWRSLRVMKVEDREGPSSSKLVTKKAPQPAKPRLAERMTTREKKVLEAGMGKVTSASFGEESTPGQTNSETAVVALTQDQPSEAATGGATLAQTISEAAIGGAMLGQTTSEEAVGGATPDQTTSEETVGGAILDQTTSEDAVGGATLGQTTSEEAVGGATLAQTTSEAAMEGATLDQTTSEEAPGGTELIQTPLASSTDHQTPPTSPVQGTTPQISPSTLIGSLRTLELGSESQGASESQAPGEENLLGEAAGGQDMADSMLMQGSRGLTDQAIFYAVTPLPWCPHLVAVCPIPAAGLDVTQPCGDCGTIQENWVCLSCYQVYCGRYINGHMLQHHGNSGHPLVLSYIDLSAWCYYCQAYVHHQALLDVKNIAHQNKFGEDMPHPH

[2] = test system: PC-12; assay: Neuroprotective activity against H2O2-induced toxicity in rat PC12 cells assessed as cell viability at 5 to 10 uM pretreated for 24 hrs followed by H2O2 challenge and measured after 12 hrs coincubated with tubastatin A by MTT assay relative to control; format: functional
How it was run: (§1)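 Medium was replaced with fresh medium containing H2O2 (400 μM) or 6-OHDA (200 μM), and incubation continued 12 h. Viability was read by MTT assay. Mean ± SD, three independent experiments.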

[3] = test system: PC-12; assay: Cytoprotective activity against H2O2-induced damage in rat PC12 cells assessed as decrease in ROS accumulation preincubated for 24 hrs followed by H2O2 challenge measured after 12 hrs by DCFH-DA dye-based inverted fluorescence microscopic analysis; format: functional, cell-based
How it was run: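 PC12 cells were pretreated with compound (5 or 10 µM), then challenged with H2O2 and stained with DCFH-DA to show ROS. Fluorescence images were taken by inverted fluorescence microscopy.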

[4] = test system: PC-12; assay: Neuroprotective activity against 6-OHDA-induced toxicity in rat PC12 cells assessed as increase in cell viability at 5 to 10 uM pretreated for 24 hrs followed by 6-OHDA challenge and measured after 12 hrs coincubated with tubastatin A by MTT assay; format: functional, cell-based; how it was run: as §1
[5] = test system: PC-12; assay: Neuroprotective activity against 6-OHDA-induced toxicity in rat PC12 cells assessed as increase in cell viability at 5 uM pretreated for 24 hrs followed by 6-OHDA challenge and measured after 12 hrs by MTT assay; format: functional, cell-based; how it was run: as §1
[6] = test system: PC-12; assay: Cytotoxicity against rat PC12 cells at 20 uM after 24 hrs by MTT assay; format: cell-based; details: pc-12, 24 h
[7] = test system: PC-12; assay: Cytoprotective activity against H2O2-induced damage in rat PC12 cells assessed as decrease in ROS accumulation preincubated for 24 hrs followed by H2O2 challenge measured after 12 hrs by DCFH-DA dye-based fluorescence analysis; format: functional, cell-based
How it was run: (§2)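 Intracellular ROS was detected by DCFH-DA staining, which esterases deacetylate and ROS oxidise to fluorescent dichlorofluorescein. Fluorescence was quantified on a microplate reader.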

[8] = test system: PC-12; assay: Antioxidant activity against H2O2-induced oxidative stress in rat PC12 cells assessed as decrease in ROS accumulation at 5 uM preincubated for 24 hrs followed by H2O2 challenge and measured after 12 hrs coincubated with tubastatin A by DCFH-DA dye-based fluorescence analysis; format: functional, cell-based; how it was run: as §2
[9] = test system: PC-12; assay: Neuroprotective activity against 6-OHDA-induced toxicity in rat PC12 cells assessed as increase in cell viability at 10 uM pretreated for 24 hrs followed by 6-OHDA challenge and measured after 12 hrs by MTT assay; format: functional, cell-based; how it was run: as §1
[10] = Antioxidant activity assessed as tert-butyl hydroperoxide radical scavenging at 10 uM up to 200 mins; format: functional
How it was run: (§3)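 Kinetic peroxide scavenging by GSH at 25 °C in 100 mM phosphate buffer, pH 7.5. Final conditions: EDTA 1 mM, GSH 0.25 mM, NADPH 0.50 mM, glutathione reductase 1.3 unit·mL-1, peroxide 0.20 mM (H2O2, t-BuOOH or Cum-OOH), catalyst 10 μM. Scavenging was followed over time, and maximal scavenging was derived. Mean ± SE, three independent experiments.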

[11] = Antioxidant activity assessed as H2O2 radical scavenging at 10 uM up to 200 mins; format: functional; how it was run: as §3
[12] = test system: PC-12; assay: Antioxidant activity against H2O2-induced oxidative stress in rat PC12 cells assessed as decrease in ROS accumulation at 5 uM preincubated for 24 hrs followed by H2O2 challenge and measured after 12 hrs by DCFH-DA dye-based fluorescence analysis; format: functional, cell-based; how it was run: as §2
[13] = Antioxidant activity assessed as cumene hydroperoxide radical scavenging at 10 uM up to 200 mins; format: functional; how it was run: as §3
[14] = test system: PC-12; assay: Neuroprotective activity against H2O2-induced toxicity in rat PC12 cells assessed as cell viability at 10 uM pretreated for 24 hrs followed by H2O2 challenge and measured after 12 hrs by MTT assay relative to control; format: functional, cell-based; how it was run: as §1
[15] = test system: PC-12; assay: Antioxidant activity against H2O2-induced oxidative stress in rat PC12 cells assessed as decrease in ROS accumulation preincubated for 24 hrs followed by H2O2 challenge and measured after 12 hrs coincubated with tubastatin A by DCFH-DA dye-based fluorescence analysis; format: functional, cell-based; how it was run: as §2
[16] = test system: PC-12; assay: Cytotoxicity against rat PC12 cells at 20 uM in presence of tubastantin A after 24 hrs by MTT assay; format: cell-based; details: pc-12, 24 h
[17] = test system: PC-12; assay: Neuroprotective activity against H2O2-induced toxicity in rat PC12 cells assessed as cell viability at 5 to 10 uM pretreated for 24 hrs followed by H2O2 challenge and measured after 12 hrs coincubated with ebselen by MTT assay relative to control; format: functional
How it was run: (§4)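 PC12 cells seeded at 1 × 10⁴ cells/well and grown 1 d, then pretreated 24 h with compound, alone or with ebselen. Medium replaced with fresh medium containing the insult (H2O2 400 µM or 6-OHDA 200 µM), incubated 12 h. Viability by MTT assay, relative to control. Mean ± SD of three independent experiments.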

[18] = test system: PC-12; assay: Cytotoxicity against rat PC12 cells at 20 uM in presence of ebselen after 24 hrs by MTT assay; format: cell-based; details: pc-12, 24 h
How it was run: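 PC12 cells exposed for 24 h to compound at 10 or 20 µM, alone or combined with ebselen. Viability by MTT assay. Mean ± SD of three independent experiments.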

[19] = test system: PC-12; assay: Neuroprotective activity against 6-OHDA-induced toxicity in rat PC12 cells assessed as increase in cell viability at 5 to 10 uM pretreated for 24 hrs followed by 6-OHDA challenge and measured after 12 hrs coincubated with ebselen by MTT assay; format: functional, cell-based; how it was run: as §4
[20] = test system: PC-12; assay: Antioxidant activity against H2O2-induced oxidative stress in rat PC12 cells assessed as decrease in ROS accumulation at 5 uM preincubated for 24 hrs followed by H2O2 challenge and measured after 12 hrs coincubated with ebselen by DCFH-DA dye-based fluorescence analysis; format: functional, cell-based
How it was run: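 PC12 cells pretreated with compound (5 or 10 µM) alone or together with ebselen, then challenged with H2O2. Intracellular ROS detected by DCFH-DA staining, which is deacetylated in cells and oxidised by ROS to fluorescent dichlorofluorescein. Imaged by inverted fluorescence microscopy and quantified on a fluorescence microplate reader.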

[21] = Antioxidant activity assessed as H2O2 radical scavenging at 10 uM measured within 180 mins; format: functional; how it was run: as §3
[22] = Antioxidant activity assessed as tert-butyl hydroperoxide radical scavenging at 10 uM measured within 180 mins; format: functional; how it was run: as §3
[23] = Antioxidant activity assessed as cumene hydroperoxide radical scavenging at 10 uM measured within 180 mins; format: functional; how it was run: as §3
[24] = biological target: Histone deacetylase 3 (Homo sapiens, UniProt O15379); assay: Inhibition of recombinant human HDAC3 using fluorogenic HDAC substrate after 30 mins by fluorescence analysis
Chain of Histone deacetylase 3 (O15379 whole entry): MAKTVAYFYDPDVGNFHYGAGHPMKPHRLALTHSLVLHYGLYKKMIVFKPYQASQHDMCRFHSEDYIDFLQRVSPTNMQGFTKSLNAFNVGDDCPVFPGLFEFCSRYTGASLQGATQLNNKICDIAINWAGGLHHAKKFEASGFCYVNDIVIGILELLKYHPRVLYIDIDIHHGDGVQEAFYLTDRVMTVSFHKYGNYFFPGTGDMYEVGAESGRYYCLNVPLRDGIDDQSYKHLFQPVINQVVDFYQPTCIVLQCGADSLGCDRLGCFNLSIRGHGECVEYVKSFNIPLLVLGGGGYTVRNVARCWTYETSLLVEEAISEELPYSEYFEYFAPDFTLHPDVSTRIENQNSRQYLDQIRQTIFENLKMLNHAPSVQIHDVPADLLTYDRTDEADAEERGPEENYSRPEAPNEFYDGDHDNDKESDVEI

[25] = biological target: T2, Histone deacetylase 6 (Rattus norvegicus) (UniProt Q99P97); assay: Inhibition of HDAC6 in rat PC12 cells assessed as increase in acetylated alpha-tubulin expression after 24 hrs by Western blot analysis; format: cell-based
T2 sequence (whole entry): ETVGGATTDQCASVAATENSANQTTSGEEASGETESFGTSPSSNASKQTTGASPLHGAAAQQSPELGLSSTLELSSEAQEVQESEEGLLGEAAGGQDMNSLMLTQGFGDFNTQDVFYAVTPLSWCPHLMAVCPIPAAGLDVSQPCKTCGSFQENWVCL
How it was run: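 Cellular HDAC6 inhibition: PC12 cells were incubated with compound at 0.01, 0.1, 1 and 10 μM. Acetylated α-tubulin and total α-tubulin were detected by Western blot, and their ratio was assessed.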

[26] = test system: PC-12; assay: Neuroprotective activity against H2O2-induced toxicity in rat PC12 cells assessed as cell viability at 5 uM pretreated for 24 hrs followed by H2O2 challenge and measured after 12 hrs by MTT assay relative to control; format: functional; details: read-out: Activity; how it was run: as §1

O=C(NO)c1ccc(Cn2[se]c3ccc(C(F)(F)F)cc3c2=O)cc1
IC50 [1]: 584 nM

O=c1c2ccccc2[se]n1-c1ccccc1 [EBSELEN]
Activity [2]: 90%
Activity [3]: Active
IC50 [1]: 11500 nM
Activity [4]: Active
Activity [5]: Active
Activity [6]: Non-Toxic
Activity [7]: Active
Activity [8]: Active
Activity [9]: Active
Activity [10]: 71%
Activity [11]: 51%
Activity [12]: Active
Activity [13]: 29%
Activity [14]: Active
Activity [15]: Active
Activity [16]: Non-Toxic

O=C(CCCOc1ccc(-n2[se]c3ccccc3c2=O)cc1)NO
IC50 [1]: 903 nM

O=C(NO)c1ccc(-n2[se]c3ccccc3c2=O)cc1
IC50 [1]: 1970 nM

CN1CCc2c(c3ccccc3n2Cc2ccc(C(=O)NO)cc2)C1 [TUBASTATIN A]
Activity [17]: 90%
Activity [3]: Active
Activity [5]: Active
Activity [6]: Non-Toxic
Activity [7]: Active
Activity [9]: Active
Activity [18]: Non-Toxic
Activity [19]: Active
Activity [12]: Active
Activity [14]: Active
Activity [20]: Active
Activity [15]: Dose-dependent effect

O=C(NO)c1ccc(Cn2[se]c3ccc(O)cc3c2=O)cc1
Activity [21]: Active
IC50 [1]: 188 nM
Activity [5]: Active
Activity [6]: Non-Toxic
Activity [9]: Active
Activity [22]: Active
Activity [23]: Active
Activity [14]: Active

O=C(CCCCCCn1[se]c2ccccc2c1=O)NO
IC50 [1]: 19 nM
IC50 [24]: 164 nM
Activity [10]: 41%
Activity [11]: 41%
Activity [13]: 25%

O=C(CCc1ccc(-n2[se]c3ccccc3c2=O)cc1)NO
IC50 [1]: 1140 nM

O=C(NO)c1ccc(Cn2[se]c3ccc(F)cc3c2=O)cc1
IC50 [1]: 178 nM

O=C(NO)c1cnc(N2CCC(Cn3[se]c4ccccc4c3=O)CC2)nc1
IC50 [1]: 444 nM

O=C(CCCCCn1[se]c2ccccc2c1=O)NO
IC50 [1]: 181 nM

O=C(/C=C/c1ccc(-n2[se]c3ccccc3c2=O)cc1)NO
IC50 [1]: 679 nM

O=C(NO)c1cnc(N2CCC(n3[se]c4ccccc4c3=O)CC2)nc1
IC50 [1]: 968 nM

O=C(NO)c1ccc(Cn2[se]c3ccccc3c2=O)cc1
Activity [3]: Active
IC50 [1]: 37 nM
inhibition [25]: Dose-dependent effect
IC50 [24]: 1300 nM
Activity [5]: Active
Activity [6]: Non-Toxic
Activity [7]: Active
Activity [9]: Active
Activity [10]: 78%
Activity [11]: 62%
viability at 5 µM [26]: 90%
Activity [12]: Active
Activity [13]: 37%
Activity [15]: Dose-dependent effect

O=C(CCCCCCOc1ccc(-n2[se]c3ccccc3c2=O)cc1)NO
IC50 [1]: 181 nM

CC(c1ccc(C(=O)NO)cc1)n1[se]c2ccccc2c1=O (racemic)
IC50 [1]: 863 nM

O=C(CCCCCOc1ccc(-n2[se]c3ccccc3c2=O)cc1)NO
IC50 [1]: 508 nM

O=C(CCCCn1[se]c2ccccc2c1=O)NO
IC50 [1]: 356 nM
